Results reported in ChEMBL document CHEMBL1122318, “Aporphines. 50. Kinetics of solvolysis of N-(2-chloroethyl)norapomorphine, an irreversible dopamine receptor antagonist” (J Med Chem, 1983).
Values joined by “and” are separate entries in the source; they are usually repeats but may differ in a detail not shown here. Equal values may be shown once.

Key:
Assay type in all cases: ADME
[1] = Half-life period at pH 6.75(in 0.1 M […]).; conditions: 0.1 M […] buffer
[2] = Apparent rate of cyclization (kobsd) value at pH 5.80(in 0.1 M acetate).; conditions: pH 5.8
Summary of the method: (§1)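 Buffers were 0.1 M sodium acetate titrated with 0.1 M acetic acid below pH 6.0, and NaH2PO4–Na2HPO4 (100 mM) at pH 6.0–8.0. Remaining NCA was quantified from peak heights against a 100–900 ng standard curve. First-order kobsd came from log[NCA] versus time over at least two half-lives.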

[3] = Half-life period at pH 5.40(in 0.1 M acetate).; conditions: 0.1 M acetate buffer, pH 5.4; summary of the method: as §1
[4] = Half-life period at pH 7.50(in 0.1 M […]).; conditions: 0.1 M […] buffer, pH 7.5
[5] = Half-life period at pH 6.00(in 0.1 M […]).; conditions: 0.1 M acetate buffer
[6] = Apparent rate of cyclization (kobsd) value at pH 6.75(in 0.1 M phosphate).; summary of the method: as §1
[7] = Apparent rate of cyclization (kobsd) value at pH 6.00(in 0.1 M phosphate).; summary of the method: as §1
[8] = Half-life period at pH 6.25(in 0.1 M […]).; conditions: 0.1 M […] buffer
[9] = Half-life period at pH 5.80(in 0.1 M acetate).; conditions: 0.1 M acetate buffer, pH 5.8; summary of the method: as §1
[10] = Apparent rate of cyclization (kobsd) value at pH 5.60(in 0.1 M acetate).; conditions: pH 5.6; summary of the method: as §1
[11] = Apparent rate of cyclization (kobsd) value at pH 7.00(in 0.1 M […]).
[12] = Apparent rate of cyclization (kobsd) value at pH 6.25(in 0.1 M phosphate).; summary of the method: as §1
[13] = Apparent rate of cyclization (kobsd) value at pH 8.00(in 0.1 M […]).
[14] = Half-life period at pH 7.00(in 0.1 M […]).
[15] = Half-life period at pH 5.60(in 0.1 M acetate).; conditions: 0.1 M acetate buffer, pH 5.6; summary of the method: as §1
[16] = Half-life period at pH 6.50(in 0.1 M […]).; conditions: 0.1 M […] buffer, pH 6.5
[17] = Half-life period at pH 8.00(in 0.1 M […]).; conditions: 0.1 M […] buffer
[18] = Apparent rate of cyclization (kobsd) value at pH 5.40(in 0.1 M acetate).; conditions: pH 5.4; summary of the method: as §1
[19] = Apparent rate of cyclization (kobsd) value at pH 6.50(in 0.1 M phosphate).; conditions: pH 6.5; summary of the method: as §1

`Oc1ccc2c(c1O)-c1cccc3c1[C@@H](C2)N(CCCl)CC3` showed a half-life [1] of 33 min, a k obs [2] of 65 min⁻¹ and a half-life [3] of 192 min. It also gave a half-life [4] of 24 min, a half-life [5] of 71 min and a k obs [6] of 212 min⁻¹. It also gave a k obs [7] of 97 min⁻¹, a half-life [8] of 45 min and a half-life [9] of 107 min. The k obs [10] was 49 min⁻¹, the k obs [11] was 243 min⁻¹ and 252 min⁻¹ and the k obs [12] was 152 min⁻¹. It also gave a k obs [13] of 308 min⁻¹, a T1/2 [14] of 28 min and a half-life ([14]; 0.1 M acetate buffer) of 29 min. The half-life [15] was 141 min, the half-life [16] was 39 min and the half-life [17] was 22 min. It also gave a k obs [18] of 36 min⁻¹ and a k obs [19] of 175 min⁻¹.
